Source: ChEMBL document CHEMBL3627597, “Synthesis of Fluorine-Containing Phosphodiesterase 10A (PDE10A) Inhibitors and the In Vivo Evaluation of F-18 Labeled PDE10A PET Tracers in Rodent and Nonhuman Primate” (J Med Chem, 2015)

Tests used:
[1] = Metabolic stability in cynomolgus monkey plasma assessed as compound remaining at 185 to 259 MBq, iv measured at 30 mins by HPLC analysis; type: ADME, organism-based, Macaca fascicularis; conditions: read-out: Stability
Summary of the method: (§1)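 Arterial blood (~1.5 mL) drawn at 2, 15, 30, 60 and 90 min p.i. into heparinized syringes, then centrifuged to plasma. Plasma deproteinated with 2 parts ice-cold methanol. Extract run on C-18 HPLC, MeCN/0.1 M ammonium formate pH 4.5, 0.9 mL/min, UV 254 nm. 1-min fractions over 16 min were well-counted and decay-corrected; parent percentage taken from recovered activity.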

Bone [2] = assay: Biodistribution in Sprague-Dawley rat bone at 1.48 to 2.22 MBq, iv measured at 5 mins by gamma counting analysis; type: ADME, organism-based, Bone element; conditions: in vivo
Summary of the method: (§2)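 Male Sprague-Dawley rats (250 - 400 g), tail-vein injection of 1.48 - 2.22 MBq radiotracer under 2.5% isoflurane in oxygen; n=4 per time point, euthanized at 5, 30 and 60 min p.i. Brain regions obtained by gross dissection; peripheral tissues collected. Samples weighed, gamma-counted against a diluted-injectate standard; %ID/g calculated.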

Rattus norvegicus [3] = assay: Biodistribution in Sprague-Dawley rat fat tissue at 1.48 to 2.22 MBq, iv measured at 5 mins by gamma counting analysis; type: ADME, organism-based, Adipose tissue; conditions: in vivo; summary of the method: as §2
Bone [4] = assay: Biodistribution in Sprague-Dawley rat bone at 1.48 to 2.22 MBq, iv measured at 30 mins by gamma counting analysis; type: ADME, organism-based, Bone element; conditions: in vivo, 0.5 h; summary of the method: as §2
Plasma = assay: Retention time of the compound in cynomolgus monkey plasma at 185 to 259 MBq, iv by HPLC analysis; type: ADME, organism-based, Macaca fascicularis; summary of the method: as §1
Kidney [5] = assay: Biodistribution in Sprague-Dawley rat kidney at 1.48 to 2.22 MBq, iv measured at 60 mins by gamma counting analysis; type: ADME, organism-based; conditions: in vivo, 1 h; summary of the method: as §2
Blood [6] = assay: Biodistribution in Sprague-Dawley rat blood at 1.48 to 2.22 MBq, iv measured at 30 mins by gamma counting analysis; type: ADME, organism-based; conditions: in vivo, 0.5 h; summary of the method: as §2
Nucleic Acid [7] = assay: Ratio of drug level in striatum to cerebellum in cynomolgus monkey at 185 to 259 MBq, iv measured at 40 mins by micro PET image analysis; type: ADME, organism-based, Macaca fascicularis; conditions: in vivo
Summary of the method: (§3)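 Adult male cynomolgus macaques (~4–6 kg), three independent PET studies per tracer on a microPET Focus 220. Animals fasted 12 h and anesthetized with ketamine (10 mg/kg) plus glycopyrrolate (0.13 mg/kg) i.m. A 10 min positioning transmission scan and a 45 min attenuation transmission scan were run, then a 3 h dynamic emission scan after venous tracer injection. Regional TACs came from ROIs, expressed as SUV (body weight, injected dose).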

Blood [8] = assay: Biodistribution in Sprague-Dawley rat blood at 1.48 to 2.22 MBq, iv measured at 60 mins by gamma counting analysis; type: ADME, organism-based; conditions: in vivo, 1 h; summary of the method: as §2
Rattus norvegicus [9] = assay: Biodistribution in Sprague-Dawley rat fat tissue at 1.48 to 2.22 MBq, iv measured at 30 mins by gamma counting analysis; type: ADME, organism-based, Adipose tissue; conditions: in vivo, 0.5 h; summary of the method: as §2
Liver [10] = assay: Biodistribution in Sprague-Dawley rat liver at 1.48 to 2.22 MBq, iv measured at 5 mins by gamma counting analysis; type: ADME, organism-based; conditions: in vivo; summary of the method: as §2
Brain [11] = assay: Biodistribution in Sprague-Dawley rat brain at 1.48 to 2.22 MBq, iv measured at 30 mins by gamma counting analysis; type: ADME, organism-based; conditions: in vivo, 0.5 h; summary of the method: as §2
Caudate = assay: Drug uptake in cynomolgus monkey caudate at 185 to 259 MBq, iv measured over 180 mins by micro PET image analysis; type: ADME, organism-based, Macaca fascicularis, Caudate nucleus; conditions: in vivo, 3 h
Summary of the method: (§4)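 Adult male cynomolgus macaques (~4–6 kg), three studies per tracer, fasted 12 h. Induction with ketamine 10 mg/kg plus glycopyrrolate 0.13 mg/kg i.m. Transmission scans of 10 min for positioning and 45 min for attenuation correction, then a 3 h dynamic microPET emission scan after venous injection of 185 - 259 MBq. ROI time-activity curves expressed as SUV (body weight and injected dose).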

Striatum = assay: Biodistribution in Sprague-Dawley rat striatum at 1.48 to 2.22 MBq, iv measured at 30 mins by gamma counting analysis; type: ADME, organism-based; conditions: in vivo, 0.5 h; summary of the method: as §2
[12] = Metabolic stability in cynomolgus monkey plasma assessed as compound remaining at 185 to 259 MBq, iv measured at 2 mins by HPLC analysis; type: ADME, organism-based, Macaca fascicularis; conditions: read-out: Stability; summary of the method: as §1
Muscle tissue [13] = assay: Biodistribution in Sprague-Dawley rat muscle at 1.48 to 2.22 MBq, iv measured at 5 mins by gamma counting analysis; type: ADME, organism-based; conditions: in vivo; summary of the method: as §2
[14] = Metabolic stability in cynomolgus monkey plasma assessed as compound remaining at 185 to 259 MBq, iv measured at 15 mins by HPLC analysis; type: ADME, organism-based, Macaca fascicularis; conditions: read-out: Stability; summary of the method: as §1
Kidney [15] = assay: Biodistribution in Sprague-Dawley rat kidney at 1.48 to 2.22 MBq, iv measured at 5 mins by gamma counting analysis; type: ADME, organism-based; conditions: in vivo; summary of the method: as §2
Brain [16] = assay: Biodistribution in Sprague-Dawley rat brain at 1.48 to 2.22 MBq, iv measured at 5 mins by gamma counting analysis; type: ADME, organism-based; conditions: in vivo; summary of the method: as §2
Liver [17] = assay: Biodistribution in Sprague-Dawley rat liver at 1.48 to 2.22 MBq, iv measured at 30 mins by gamma counting analysis; type: ADME, organism-based; conditions: in vivo, 0.5 h; summary of the method: as §2
Nucleic Acid [18] = assay: Ratio of drug level in striatum to temporal region in cynomolgus monkey at 185 to 259 MBq, iv measured at 40 mins by micro PET image analysis; type: ADME, organism-based, Macaca fascicularis; conditions: in vivo; summary of the method: as §3
Muscle tissue [19] = assay: Biodistribution in Sprague-Dawley rat muscle at 1.48 to 2.22 MBq, iv measured at 30 mins by gamma counting analysis; type: ADME, organism-based; conditions: in vivo, 0.5 h; summary of the method: as §2
Nucleic Acid [20] = assay: Ratio of drug level in striatum to frontal in cynomolgus monkey at 185 to 259 MBq, iv measured at 40 mins by micro PET image analysis; type: ADME, organism-based, Macaca fascicularis; conditions: in vivo; summary of the method: as §3
[21] = Metabolic stability in cynomolgus monkey plasma assessed as compound remaining at 185 to 259 MBq, iv measured at 90 mins by HPLC analysis; type: ADME, organism-based, Macaca fascicularis; conditions: read-out: Stability; summary of the method: as §1
[22] = Metabolic stability in cynomolgus monkey plasma assessed as compound remaining at 185 to 259 MBq, iv measured at 60 mins by HPLC analysis; type: ADME, organism-based, Macaca fascicularis; conditions: read-out: Stability; summary of the method: as §1
Kidney [23] = assay: Biodistribution in Sprague-Dawley rat kidney at 1.48 to 2.22 MBq, iv measured at 30 mins by gamma counting analysis; type: ADME, organism-based; conditions: in vivo, 0.5 h; summary of the method: as §2
Nucleic Acid [24] = assay: Ratio of drug level in striatum to white matter in cynomolgus monkey at 185 to 259 MBq, iv measured at 40 mins by micro PET image analysis; type: ADME, organism-based, Macaca fascicularis; conditions: in vivo; summary of the method: as §3
Nucleic Acid [25] = assay: Ratio of drug level in striatum to occipital in cynomolgus monkey at 185 to 259 MBq, iv measured at 40 mins by micro PET image analysis; type: ADME, organism-based, Macaca fascicularis; conditions: in vivo; summary of the method: as §3
Blood [26] = assay: Biodistribution in Sprague-Dawley rat blood at 1.48 to 2.22 MBq, iv measured at 5 mins by gamma counting analysis; type: ADME, organism-based; conditions: in vivo; summary of the method: as §2
[27] = Ratio of drug level in striatum to cerebellum in Sprague-Dawley rat at 1.48 to 2.22 MBq, iv measured at 5 to 30 mins by gamma counting analysis; type: ADME, organism-based; conditions: in vivo
Summary of the method: (§5)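 Striatum, cerebellum and cortex obtained by gross dissection from Sprague-Dawley rats (250 - 400 g, n=4 per time point) after tail-vein injection of 1.48 - 2.22 MBq under isoflurane anesthesia. Tissues weighed and gamma-counted with an injectate standard to give %ID/g; ratios taken from striatal versus non-target uptake.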

Nucleic Acid [28] = assay: Ratio of drug level in striatum to hippocampus in cynomolgus monkey at 185 to 259 MBq, iv measured at 40 mins by micro PET image analysis; type: ADME, organism-based, Macaca fascicularis; conditions: in vivo; summary of the method: as §3
Nucleic Acid [29] = assay: Ratio of drug level in striatum to midbrain region in cynomolgus monkey at 185 to 259 MBq, iv measured at 40 mins by micro PET image analysis; type: ADME, organism-based, Macaca fascicularis, Brain; conditions: in vivo; summary of the method: as §3
Bone [30] = assay: Biodistribution in Sprague-Dawley rat bone at 1.48 to 2.22 MBq, iv measured at 60 mins by gamma counting analysis; type: ADME, organism-based, Bone element; conditions: in vivo, 1 h; summary of the method: as §2
Brain [31] = assay: Biodistribution in Sprague-Dawley rat brain at 1.48 to 2.22 MBq, iv measured at 60 mins by gamma counting analysis; type: ADME, organism-based; conditions: in vivo, 1 h; summary of the method: as §2
Nucleic Acid [32] = assay: Ratio of drug level in striatum to cortex in Sprague-Dawley rat at 1.48 to 2.22 MBq, iv measured at 5 to 30 mins by gamma counting analysis; type: ADME, organism-based; conditions: in vivo; summary of the method: as §5
Rattus norvegicus [33] = assay: Biodistribution in Sprague-Dawley rat fat tissue at 1.48 to 2.22 MBq, iv measured at 60 mins by gamma counting analysis; type: ADME, organism-based, Adipose tissue; conditions: in vivo, 1 h; summary of the method: as §2
Liver [34] = assay: Biodistribution in Sprague-Dawley rat liver at 1.48 to 2.22 MBq, iv measured at 60 mins by gamma counting analysis; type: ADME, organism-based; conditions: in vivo, 1 h; summary of the method: as §2
Muscle tissue [35] = assay: Biodistribution in Sprague-Dawley rat muscle at 1.48 to 2.22 MBq, iv measured at 60 mins by gamma counting analysis; type: ADME, organism-based; conditions: in vivo, 1 h; summary of the method: as §2
Putamen = assay: Drug uptake in cynomolgus monkey putamen at 185 to 259 MBq, iv measured over 180 mins by micro PET image analysis; type: ADME, organism-based, Macaca fascicularis; conditions: in vivo, 3 h; summary of the method: as §4

remaining at 0.5 h [1]: 90% | Drug uptake (Bone [2]): 0.189 % ID/g | Drug uptake (Rattus norvegicus [3]): 0.213 % ID/g | Drug uptake (Bone [4]): 0.091 % ID/g | Retention_time (Plasma): 10.5 min | Drug uptake (Kidney [5]): 0.765 % ID/g | Drug uptake (Blood [6]): 0.226 % ID/g | Ratio (Nucleic Acid [7]): > 3 | Drug uptake (Blood [8]): 0.215 % ID/g | Drug uptake (Rattus norvegicus [9]): 0.302 % ID/g | Drug uptake (Liver [10]): 6.88 % ID/g | Drug uptake (Brain [11]): 0.078 % ID/g | Drug uptake (Caudate): Active | Drug uptake (Striatum): Active | remaining at 2 min [12]: 98% | Drug uptake (Muscle tissue [13]): 0.247 % ID/g | remaining at 0.25 h [14]: 93% | Drug uptake (Kidney [15]): 2.2 % ID/g | Drug uptake (Brain [16]): 0.118 % ID/g | Drug uptake (Liver [17]): 6.98 % ID/g | Ratio (Nucleic Acid [18]): > 3 | Drug uptake (Muscle tissue [19]): 0.134 % ID/g | Ratio (Nucleic Acid [20]): > 3 | remaining at 1.5 h [21]: 57% | remaining at 1 h [22]: 75% | Drug uptake (Kidney [23]): 1.055 % ID/g | Ratio (Nucleic Acid [24]): > 3 | Ratio (Nucleic Acid [25]): > 3 | Drug uptake (Blood [26]): 0.362 % ID/g | Ratio [27]: > 2 | Ratio (Nucleic Acid [28]): > 3 | Ratio (Nucleic Acid [29]): > 3 | Drug uptake (Bone [30]): 0.142 % ID/g | Drug uptake (Brain [31]): 0.101 % ID/g | Ratio (Nucleic Acid [32]): > 2 | Drug uptake (Rattus norvegicus [33]): 0.259 % ID/g | Drug uptake (Liver [34]): 3.29 % ID/g | Drug uptake (Muscle tissue [35]): 0.132 % ID/g | Drug uptake (Putamen): Active
SMILES: Cn1cc(-c2ccncc2)c(-c2ccc(OCc3cc(OCC[18F])c4ccccc4n3)cc2)n1
